The values below come from ChEMBL document CHEMBL4808225, “Discovery and Characterization of Selective and Ligand-Efficient DYRK Inhibitors” (J Med Chem, 2021).

Series [1] can be described thus: Metabolic stability in human liver microsomes. The format is ADME, Microsome. The settings on record: read-out: Stabilty.
In series [2] the target is Dual specificity tyrosine-phosphorylation-regulated kinase 1B (Homo sapiens) (UniProt Q9Y463). Nature of the series: Inhibition of wild-type human full length DYRK1B (M1 to S629 residues) expressed in bacterial expression system assessed as remaining activity at 1 uM by Kinomescan method relative to control. An outline of the steps:
(§1)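 KINOMEscan competition binding panel run with inhibitor at 1 μM; read-out is remaining kinase activity (percent of control).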

Series [3] addresses T1, Dual specificity protein kinase CLK1 (Homo sapiens, UniProt P49759). Nature of the series: Inhibition of wild-type human full length CLK1 (M1 to I484 residues) expressed in bacterial expression system assessed as remaining activity at 1 uM by Kinomescan method relative to control. The essentials:
as §1
Target sequence in this assay (P49759 whole entry, looked up, the tested form may be a part): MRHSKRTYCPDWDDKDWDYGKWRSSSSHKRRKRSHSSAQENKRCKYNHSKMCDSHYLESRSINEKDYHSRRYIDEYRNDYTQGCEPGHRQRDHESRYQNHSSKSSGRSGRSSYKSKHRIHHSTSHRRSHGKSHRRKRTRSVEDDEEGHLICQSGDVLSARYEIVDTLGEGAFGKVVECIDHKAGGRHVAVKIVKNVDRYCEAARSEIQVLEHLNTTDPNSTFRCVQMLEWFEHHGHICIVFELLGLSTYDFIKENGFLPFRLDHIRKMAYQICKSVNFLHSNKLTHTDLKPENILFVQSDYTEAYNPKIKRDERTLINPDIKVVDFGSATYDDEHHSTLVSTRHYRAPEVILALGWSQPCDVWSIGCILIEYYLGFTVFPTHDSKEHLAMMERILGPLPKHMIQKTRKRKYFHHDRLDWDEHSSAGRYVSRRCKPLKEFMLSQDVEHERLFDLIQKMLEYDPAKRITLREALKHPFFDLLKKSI

Series [4] deals with Dual specificity protein kinase CLK3 (Homo sapiens) (UniProt P49761). Kind of series: Inhibition of wild-type human full length CLK3 (M1 to R490 residues) expressed in bacterial expression system assessed as remaining activity at 1 uM by Kinomescan method relative to control. The essentials:
as §1

Series [5] concerns the target Cyclin-dependent kinase 2 (Homo sapiens) (UniProt P24941). Nature of the series: Inhibition of wild-type human full length CDK2 (M1 to L298 residues) expressed in bacterial expression system assessed as remaining activity at 1 uM by Kinomescan method relative to control. The essentials:
as §1

In series [6] the target is T2, Serine/threonine-protein kinase haspin (Homo sapiens, UniProt Q8TF76).
T2 sequence (Q8TF76 whole entry): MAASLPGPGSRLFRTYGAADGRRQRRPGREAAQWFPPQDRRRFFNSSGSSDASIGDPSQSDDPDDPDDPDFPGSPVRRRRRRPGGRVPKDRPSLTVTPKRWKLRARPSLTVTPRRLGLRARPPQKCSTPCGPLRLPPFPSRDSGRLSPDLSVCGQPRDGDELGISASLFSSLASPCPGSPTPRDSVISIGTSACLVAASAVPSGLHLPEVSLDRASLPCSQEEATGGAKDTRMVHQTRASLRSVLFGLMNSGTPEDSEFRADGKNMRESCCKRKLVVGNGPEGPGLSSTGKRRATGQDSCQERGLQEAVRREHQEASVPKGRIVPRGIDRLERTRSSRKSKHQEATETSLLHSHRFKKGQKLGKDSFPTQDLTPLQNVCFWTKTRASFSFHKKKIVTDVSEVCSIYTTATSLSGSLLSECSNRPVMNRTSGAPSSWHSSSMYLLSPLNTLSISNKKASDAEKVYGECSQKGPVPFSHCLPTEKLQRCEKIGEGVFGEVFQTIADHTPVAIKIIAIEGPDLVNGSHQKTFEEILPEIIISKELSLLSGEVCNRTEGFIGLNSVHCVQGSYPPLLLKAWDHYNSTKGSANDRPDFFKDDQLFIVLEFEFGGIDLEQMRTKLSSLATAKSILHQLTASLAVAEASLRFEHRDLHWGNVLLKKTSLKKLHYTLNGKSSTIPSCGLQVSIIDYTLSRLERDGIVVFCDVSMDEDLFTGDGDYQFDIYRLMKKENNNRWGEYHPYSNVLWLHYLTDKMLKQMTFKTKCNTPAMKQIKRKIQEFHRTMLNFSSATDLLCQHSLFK
Kind of series: Binding affinity to wild-type human partial length HASPIN (I452 to K798 residues) expressed in mammalian expression system measured after 1 hr by competitive binding assay.

Series [7] concerns the target T1, Dual specificity protein kinase CLK1. Nature of the series: Binding affinity to wild-type human full length CLK1 (M1 to I484 residues) expressed in bacterial expression system measured after 1 hr by competitive binding assay.
Target sequence in this assay (P49759 whole entry, the tested form may be a part): as the sequence (P49759 whole entry, looked up, the tested form may be a part) above
Series [8] has as its target MAP kinase-interacting serine/threonine-protein kinase 2 (Homo sapiens, UniProt Q9HBH9). Kind of series: Binding affinity to wild-type human partial length MKNK2 (G63 to S388 residues) expressed in mammalian expression system measured after 1 hr by competitive binding assay.
Series [9] deals with T3, Tyrosine-protein kinase JAK3 (Homo sapiens, UniProt P52333).
T3 sequence (P52333 whole entry): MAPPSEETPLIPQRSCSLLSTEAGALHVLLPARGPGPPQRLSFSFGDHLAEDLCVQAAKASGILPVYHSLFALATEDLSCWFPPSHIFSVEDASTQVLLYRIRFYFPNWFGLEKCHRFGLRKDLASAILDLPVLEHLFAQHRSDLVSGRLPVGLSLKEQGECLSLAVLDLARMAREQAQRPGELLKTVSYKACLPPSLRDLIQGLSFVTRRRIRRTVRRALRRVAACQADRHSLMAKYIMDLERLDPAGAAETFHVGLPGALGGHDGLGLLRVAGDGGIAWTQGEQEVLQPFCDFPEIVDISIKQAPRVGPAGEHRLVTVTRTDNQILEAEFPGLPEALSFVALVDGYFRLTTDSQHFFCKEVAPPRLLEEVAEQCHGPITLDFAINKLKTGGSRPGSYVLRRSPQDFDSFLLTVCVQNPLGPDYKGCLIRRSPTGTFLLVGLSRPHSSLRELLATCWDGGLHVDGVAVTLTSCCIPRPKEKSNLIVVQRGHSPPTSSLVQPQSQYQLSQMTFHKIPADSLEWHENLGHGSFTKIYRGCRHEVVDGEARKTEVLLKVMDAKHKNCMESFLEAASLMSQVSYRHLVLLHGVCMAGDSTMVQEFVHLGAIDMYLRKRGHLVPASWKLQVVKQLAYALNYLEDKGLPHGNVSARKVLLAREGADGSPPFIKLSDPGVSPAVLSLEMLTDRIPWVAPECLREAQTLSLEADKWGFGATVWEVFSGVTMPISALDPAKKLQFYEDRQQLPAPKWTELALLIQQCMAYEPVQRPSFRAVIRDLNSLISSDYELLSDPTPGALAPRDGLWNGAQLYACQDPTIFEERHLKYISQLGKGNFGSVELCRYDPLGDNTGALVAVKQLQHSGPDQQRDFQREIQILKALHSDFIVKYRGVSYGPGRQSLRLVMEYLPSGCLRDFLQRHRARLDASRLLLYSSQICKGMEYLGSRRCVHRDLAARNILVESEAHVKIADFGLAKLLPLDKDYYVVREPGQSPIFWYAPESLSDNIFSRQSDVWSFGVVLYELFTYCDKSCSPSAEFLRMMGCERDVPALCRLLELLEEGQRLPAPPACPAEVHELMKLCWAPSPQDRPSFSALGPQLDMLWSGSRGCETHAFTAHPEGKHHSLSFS
Kind of series: Binding affinity to wild-type human partial length JAK3 JH1 catalytic domain (I781 to S1124 residues) expressed in mammalian expression system measured after 1 hr by competitive binding assay.

Series [10] deals with STE20/SPS1-related proline-alanine-rich protein kinase (Homo sapiens, UniProt Q9UEW8). Nature of the series: Binding affinity to wild-type human partial length STK39 (P43 to I357 residues) expressed in mammalian expression system measured after 1 hr by competitive binding assay.
Series [11] can be described thus: Half life in Sprague-Dawley rat at 1 mg/kg, iv. Format: ADME, organism-based. The settings on record: in vivo. The essentials: (§2)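 Single intravenous dose of 1 mg/kg given to fed Sprague–Dawley rats (n = 3); plasma and brain samples collected for pharmacokinetic parameters, with total brain:plasma ratio computed.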
Series [12] is described as follows: Tmax in Sprague-Dawley rat at 1 mg/kg, iv. Format: ADME, organism-based. As to conditions: in vivo. An outline of the steps: as §2
Series [13] can be described thus: Cmax in Sprague-Dawley rat at 1 mg/kg, iv. Format: ADME, organism-based. Details: route intravenous, dose 1 mg/kg. The settings on record: in vivo. The essentials: as §2
A short description of series [14]: MRT in Sprague-Dawley rat at 1 mg/kg, iv. The format is ADME, organism-based. The settings on record: in vivo. An outline of the steps:
as §2

Each structure is given as a SMILES string.

Dual specificity tyrosine-phosphorylation-regulated kinase 1B (Homo sapiens), sequence (Q9Y463 whole entry, looked up, the tested form may be a part): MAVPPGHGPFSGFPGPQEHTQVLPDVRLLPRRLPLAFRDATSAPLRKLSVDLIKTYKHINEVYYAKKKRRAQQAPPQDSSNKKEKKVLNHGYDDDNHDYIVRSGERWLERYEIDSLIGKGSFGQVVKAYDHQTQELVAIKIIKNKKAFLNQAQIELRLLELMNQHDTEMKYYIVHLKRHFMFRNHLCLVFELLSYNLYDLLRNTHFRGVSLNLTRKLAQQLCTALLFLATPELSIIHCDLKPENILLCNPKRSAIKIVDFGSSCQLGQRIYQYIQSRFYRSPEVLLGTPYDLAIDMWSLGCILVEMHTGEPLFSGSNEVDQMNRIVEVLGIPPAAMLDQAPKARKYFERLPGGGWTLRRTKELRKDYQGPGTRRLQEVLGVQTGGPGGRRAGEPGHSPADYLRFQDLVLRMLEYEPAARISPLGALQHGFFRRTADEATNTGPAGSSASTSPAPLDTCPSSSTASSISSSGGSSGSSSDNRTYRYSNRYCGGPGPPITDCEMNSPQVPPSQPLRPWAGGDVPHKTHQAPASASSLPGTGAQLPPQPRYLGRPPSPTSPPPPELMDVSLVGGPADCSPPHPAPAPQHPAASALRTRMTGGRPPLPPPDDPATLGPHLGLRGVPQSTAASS
MAP kinase-interacting serine/threonine-protein kinase 2, sequence (Q9HBH9 whole entry, the tested form may be a part): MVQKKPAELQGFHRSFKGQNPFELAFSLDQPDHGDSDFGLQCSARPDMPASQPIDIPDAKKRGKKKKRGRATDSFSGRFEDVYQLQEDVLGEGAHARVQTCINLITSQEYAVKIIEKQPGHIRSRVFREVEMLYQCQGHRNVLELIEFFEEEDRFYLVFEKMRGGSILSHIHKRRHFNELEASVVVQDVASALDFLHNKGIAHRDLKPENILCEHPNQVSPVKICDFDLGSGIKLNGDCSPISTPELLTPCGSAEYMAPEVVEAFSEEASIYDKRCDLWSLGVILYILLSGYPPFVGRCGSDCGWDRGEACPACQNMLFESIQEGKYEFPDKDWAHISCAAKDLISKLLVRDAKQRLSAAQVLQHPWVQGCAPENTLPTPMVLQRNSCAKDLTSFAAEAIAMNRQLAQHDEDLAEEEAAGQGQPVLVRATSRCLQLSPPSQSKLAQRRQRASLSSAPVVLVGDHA
Dual specificity protein kinase CLK3 (Homo sapiens), sequence (P49761 whole entry, looked up, the tested form may be a part): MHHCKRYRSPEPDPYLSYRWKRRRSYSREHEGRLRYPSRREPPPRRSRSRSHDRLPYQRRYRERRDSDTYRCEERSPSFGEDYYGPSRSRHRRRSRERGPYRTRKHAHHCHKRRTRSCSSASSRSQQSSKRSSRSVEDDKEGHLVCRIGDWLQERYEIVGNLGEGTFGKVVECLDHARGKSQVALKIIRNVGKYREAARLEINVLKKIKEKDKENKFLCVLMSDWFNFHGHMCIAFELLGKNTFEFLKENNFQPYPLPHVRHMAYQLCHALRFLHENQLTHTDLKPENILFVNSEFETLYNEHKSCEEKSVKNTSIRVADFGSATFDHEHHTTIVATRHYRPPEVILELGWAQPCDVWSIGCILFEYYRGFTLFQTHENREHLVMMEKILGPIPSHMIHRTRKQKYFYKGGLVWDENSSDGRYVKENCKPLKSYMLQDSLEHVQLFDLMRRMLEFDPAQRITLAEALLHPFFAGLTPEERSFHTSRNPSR

As for `CN(C)c1nccc(-c2cnn3ncccc23)n1`, the microsomal CLint in [1] amounted to 242 µL/min/mg. Further, the Activity in series [2] was determined as 2.7%; in series [3] it was 7.1%; in series [4] it was 54%; in series [5], 100%. The Kd in series [6] is 0.015 µM; in [7], 0.07 µM; in series [8] it was 1.8 µM; in [9] it was 1.8 µM; in [10], 10 µM. The same compound registered a t1/2 in [11] of 12 min. In addition, the Tmax in series [12] amounted to 1.8 min. The same compound displayed a peak concentration (Cmax) in [13] of 1082.8 ng/mL. Further, the MRT in series [14] stood at 12 min.
